From ChEMBL document CHEMBL1268976, “Stereocontrolled facile synthesis and antimicrobial activity of oximes and oxime ethers of diversely substituted bispidines” (2010) come the findings set out here.

What all share (assay type): functional
One assay has as its system Bacillus subtilis. Description: Antibacterial activity against Bacillus subtilis by broth microdilution method. The method in brief:
(§1)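 In vitro broth microdilution following the NCCLS standard for bacteria (M7-A5). The test panel was Bacillus subtilis, Staphylococcus aureus, Klebsiella pneumoniae and Pseudomonas aeruginosa.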

Another assay has as its system Staphylococcus aureus. Put plainly: Antibacterial activity against Staphylococcus aureus by broth microdilution method. The essentials:
as §1

The test system of assay [1] is Klebsiella pneumoniae. Put plainly: Antibacterial activity against Klebsiella pneumoniae by broth microdilution method. The essentials:
as §1

Assay [2] deals with Pseudomonas aeruginosa. Description: Antibacterial activity against Pseudomonas aeruginosa by broth microdilution method. The essentials:
as §1

A further assay has as its system Candida albicans. Description: Antifungal activity against Candida albicans by broth microdilution method. The method in brief:
(§2)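 Fungal panel of Candida albicans, Candida parapsilosis, Aspergillus niger and Cryptococcus neoformans, tested in vitro by standard NCCLS broth microdilution. The yeast susceptibility reference cited is M27-A.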

Another assay deals with Candida parapsilosis. Description: Antifungal activity against Candida parapsilosis by broth microdilution method. The following applies: Lodderomyces parapsilosis. The essentials:
as §2

For another assay, the system named is Aspergillus niger. Put plainly: Antifungal activity against Aspergillus niger by broth microdilution method. The essentials: as §2
A further assay concerns Cryptococcus neoformans. Put plainly: Antimicrobial activity against Cryptococcus neoformans by broth microdilution method. The method in brief: as §2
Assay [3] has as its system Klebsiella pneumoniae. Put plainly: Ratio of compound MIC90 to gentamicin MIC90 for Klebsiella pneumoniae.
Assay [4] relates to Pseudomonas aeruginosa. Put plainly: Ratio of gentamicin MIC90 to compound MIC90 for Pseudomonas aeruginosa.

Each structure is given as a SMILES string. In brackets after ≈: the same amount, converted by molar mass.

On to `CON=C1C2C(c3ccc(SC)cc3)NC(c3ccc(SC)cc3)C1C(c1ccc(SC)cc1)NC2c1ccc(SC)cc1` (configuration not stated), for which the MIC90 against Bacillus subtilis was 64 µg/mL (≈ 97.3 µM); in the assay on Staphylococcus aureus, greater than 128 µg/mL; against Klebsiella pneumoniae [1], 8 µg/mL (≈ 12.2 µM); in the assay with Pseudomonas aeruginosa [2], 4 µg/mL (≈ 6.08 µM); in the assay with Candida albicans, 32 µg/mL (≈ 48.6 µM); in the assay on Candida parapsilosis, 16 µg/mL (≈ 24.3 µM). Also, the MIC90 is 4 µg/mL (≈ 6.08 µM) in the assay with Aspergillus niger and 8 µg/mL (≈ 12.2 µM) in the assay with Cryptococcus neoformans. In addition, the Ratio in the assay with Klebsiella pneumoniae [3] and in the assay with Pseudomonas aeruginosa [4] was 4 in each case.
In the case of `CON=C1C2C(c3ccccc3C)NC(c3ccccc3C)C1C(c1ccccc1C)NC2c1ccccc1C` (configuration not stated), the MIC90 was greater than 128 µg/mL in the assay on Bacillus subtilis; greater than 128 µg/mL with Staphylococcus aureus; 16 µg/mL (≈ 30.2 µM) against Klebsiella pneumoniae [1]; 16 µg/mL (≈ 30.2 µM) against Pseudomonas aeruginosa [2]; 64 µg/mL (≈ 121 µM) in the assay with Candida albicans; 8 µg/mL (≈ 15.1 µM) against Candida parapsilosis. Moreover, the MIC90 is 64 µg/mL (≈ 121 µM) in the assay with Aspergillus niger and greater than 128 µg/mL against Cryptococcus neoformans. Also, the Ratio in the assay on Klebsiella pneumoniae [3] was found to be 8.
Take `CON=C1C2C(c3ccccc3OC)NC(c3ccccc3OC)C1C(c1ccccc1OC)NC2c1ccccc1OC` (configuration not stated): the MIC90 against Bacillus subtilis was 64 µg/mL (≈ 108 µM); against Staphylococcus aureus it was greater than 128 µg/mL; against Klebsiella pneumoniae [1], 8 µg/mL (≈ 13.5 µM); in the assay on Pseudomonas aeruginosa [2], 16 µg/mL (≈ 26.9 µM); against Candida albicans, 64 µg/mL (≈ 108 µM); against Candida parapsilosis, 32 µg/mL (≈ 53.9 µM). Besides, the figures for the MIC90 with Aspergillus niger and against Cryptococcus neoformans were 4 µg/mL (≈ 6.74 µM) and 8 µg/mL (≈ 13.5 µM), respectively. Besides, in the assay on Klebsiella pneumoniae [3], the Ratio is 4.
On to `CCCOc1ccc(C2NC(c3ccc(OCCC)cc3)C3C(=NOC)C2C(c2ccc(OCCC)cc2)NC3c2ccc(OCCC)cc2)cc1` (configuration not stated), for which the MIC90 in the assay with Bacillus subtilis was greater than 128 µg/mL; against Staphylococcus aureus it was greater than 128 µg/mL; in the assay with Klebsiella pneumoniae [1], 16 µg/mL (≈ 22.7 µM); against Pseudomonas aeruginosa [2], 64 µg/mL (≈ 90.7 µM); against Candida albicans it was greater than 128 µg/mL; against Candida parapsilosis it was greater than 128 µg/mL. The values for the MIC90 in the assay on Aspergillus niger and against Cryptococcus neoformans were 16 µg/mL (≈ 22.7 µM) and 32 µg/mL (≈ 45.3 µM), respectively. The Ratio with Klebsiella pneumoniae [3] was determined as 8.
For the compound `CON=C1C2C(c3ccc(C)cc3)NC(c3ccc(C)cc3)C1C(c1ccc(C)cc1)NC2c1ccc(C)cc1` (configuration not stated), the MIC90 was 64 µg/mL (≈ 121 µM) in the assay with Bacillus subtilis; greater than 128 µg/mL in the assay on Staphylococcus aureus; 8 µg/mL (≈ 15.1 µM) with Klebsiella pneumoniae [1]; 4 µg/mL (≈ 7.55 µM) against Pseudomonas aeruginosa [2]; 64 µg/mL (≈ 121 µM) in the assay on Candida albicans; 2 µg/mL (≈ 3.78 µM) against Candida parapsilosis. Further, the values for the MIC90 with Aspergillus niger and with Cryptococcus neoformans were 64 µg/mL (≈ 121 µM) and greater than 128 µg/mL, respectively. The Ratio in the assay with Klebsiella pneumoniae [3] and in the assay on Pseudomonas aeruginosa [4] was 4 each time.
